Values after ≈ are worked out from the molar mass of the structure shown.
These compounds were tested on Influenza A virus (assay: Antiviral activity against oseltamivir-resistant Influenza A virus (A/Tianjinjinnan/15/2009/H1N1) infected in MDCK cells assessed as inhibition of virus-induced cytopathicity after 40 hrs). Conditions: A/Tianjin-Jinnan/15/2009(H1N1).
Format: functional, organism-based
In short: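 CPE reduction in MDCK cells: cells grown 24 h at 37 °C, 5% CO2, then infected and held 2 h at 37 °C before the inoculum was removed. Threefold serial drug dilutions (8 levels from 20 mg/mL DMSO stocks) were added and incubated 40 h at 37 °C. CPE inhibition was scored against cell and virus controls to give IC50. Ribavirin and oseltamivir were the controls.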
Work on `C=C(C(=O)OCc1cn(Cc2cccc(C)c2)nn1)[C@@H]1CC[C@H](C)[C@@H]2CC(=O)C(C)=C2C1` yielded an IC50 of 19.7 µg/mL (≈ 45.5 µM). `C=C(C(=O)OCc1cn(Cc2ccc(Cl)c(Cl)c2)nn1)[C@@H]1CC[C@H](C)[C@@H]2CC(=O)C(C)=C2C1` was tested, and the IC50 was > 7.41 µg/mL. In the case of `C=C(C(=O)NCc1cn(Cc2cccc(C)c2)nn1)[C@@H]1CC[C@H](C)[C@@H]2CC(=O)C(C)=C2C1`, the IC50 is reported as > 22.2 µg/mL. With `C=C(C(=O)OCc1cn(Cc2cccc(OC)c2)nn1)[C@@H]1CC[C@H](C)[C@@H]2CC(=O)C(C)=C2C1` the IC50 was > 22.2 µg/mL. `C=C(C(=O)NCc1cn(Cc2cccc(OC)c2)nn1)[C@@H]1CC[C@H](C)[C@@H]2CC(=O)C(C)=C2C1` was tested, and the IC50 was > 22.2 µg/mL. For `C=C(C(=O)NCc1cn(Cc2ccccc2)nn1)[C@@H]1CC[C@H](C)[C@@H]2CC(=O)C(C)=C2C1`, the IC50 was > 22.2 µg/mL. In the case of `C=C(C(=O)OCc1cn(C2CCCCC2)nn1)[C@@H]1CC[C@H](C)[C@@H]2CC(=O)C(C)=C2C1`, the IC50 is reported as 59.2 µg/mL (≈ 144 µM). Work on `C=C(C(=O)NCc1cn(Cc2ccc(Cl)c(Cl)c2)nn1)[C@@H]1CC[C@H](C)[C@@H]2CC(=O)C(C)=C2C1` yielded an IC50 of 22.2 µg/mL (≈ 45.6 µM). Compound `C=C(C(=O)OCc1cn(Cc2ccc(OC)cc2)nn1)[C@@H]1CC[C@H](C)[C@@H]2CC(=O)C(C)=C2C1` has an IC50 of 22.2 µg/mL (≈ 49.4 µM). Compound `C=C(C(=O)NCc1cn(C2CCCCC2)nn1)[C@@H]1CC[C@H](C)[C@@H]2CC(=O)C(C)=C2C1` has an IC50 of 22.2 µg/mL (≈ 54.1 µM). For `C=C(C(=O)NCc1cn(Cc2ccccc2Cl)nn1)[C@@H]1CC[C@H](C)[C@@H]2CC(=O)C(C)=C2C1`, the IC50 was > 7.41 µg/mL. With `C=C(C(=O)NCc1cn(Cc2ccc(C)cc2)nn1)[C@@H]1CC[C@H](C)[C@@H]2CC(=O)C(C)=C2C1` the IC50 was > 22.2 µg/mL. In the case of `C=C(C(=O)NCc1cn(Cc2ccc(Cl)cc2)nn1)[C@@H]1CC[C@H](C)[C@@H]2CC(=O)C(C)=C2C1`, the IC50 is reported as > 2.47 µg/mL. `C=C(C(=O)NCc1cn(Cc2ccc(F)cc2)nn1)[C@@H]1CC[C@H](C)[C@@H]2CC(=O)C(C)=C2C1` was tested, and the IC50 was > 66.7 µg/mL. With `C=C(C(=O)OCc1cn(Cc2ccc(C)cc2)nn1)[C@@H]1CC[C@H](C)[C@@H]2CC(=O)C(C)=C2C1` the IC50 was > 22.2 µg/mL. For `CCOC(=O)C1=C[C@@H](OC(CC)CC)[C@H](NC(C)=O)[C@@H](N)C1` [OSELTAMIVIR], the IC50 was > 500 µg/mL. Compound `C=C(C(=O)NCc1cn(C2C=CCCC2)nn1)[C@@H]1CC[C@H](C)[C@@H]2CC(=O)C(C)=C2C1` (some centres not stated) has an IC50 of 19.7 µg/mL (≈ 48.3 µM). In the case of `C=C(C(=O)OCc1cn(Cc2ccccc2)nn1)[C@@H]1CC[C@H](C)[C@@H]2CC(=O)C(C)=C2C1`, the IC50 is reported as > 7.41 µg/mL. For `C=C(C(=O)NCc1cn(Cc2ccccc2C)nn1)[C@@H]1CC[C@H](C)[C@@H]2CC(=O)C(C)=C2C1`, the IC50 was > 22.2 µg/mL. With `C=C(C(=O)NCc1cn(Cc2cccc(F)c2)nn1)[C@@H]1CC[C@H](C)[C@@H]2CC(=O)C(C)=C2C1` the IC50 was > 22.2 µg/mL. With `C=C(C(=O)OCc1cn(Cc2cccc(Cl)c2)nn1)[C@@H]1CC[C@H](C)[C@@H]2CC(=O)C(C)=C2C1` the IC50 was > 66.7 µg/mL. `C=C(C(=O)OCc1cn(Cc2ccc(F)cc2)nn1)[C@@H]1CC[C@H](C)[C@@H]2CC(=O)C(C)=C2C1` was tested, and the IC50 was > 22.2 µg/mL. In the case of `C=C(C(=O)NCc1cn(Cc2ccc(OC)cc2)nn1)[C@@H]1CC[C@H](C)[C@@H]2CC(=O)C(C)=C2C1`, the IC50 is reported as > 22.2 µg/mL. In the case of `NC(=O)c1ncn([C@@H]2O[C@H](CO)[C@@H](O)[C@H]2O)n1` [RIBAVIRIN], the IC50 is reported as 6.5 µg/mL (≈ 26.6 µM). With `C=C(C(=O)OCc1cn(Cc2ccccc2C)nn1)[C@@H]1CC[C@H](C)[C@@H]2CC(=O)C(C)=C2C1` the IC50 was > 22.2 µg/mL. In the case of `C=C(C(=O)NCc1cn(Cc2cccc(Cl)c2)nn1)[C@@H]1CC[C@H](C)[C@@H]2CC(=O)C(C)=C2C1`, the IC50 is reported as > 7.41 µg/mL. With `C=C(C(=O)OCc1cn(Cc2ccccc2F)nn1)[C@@H]1CC[C@H](C)[C@@H]2CC(=O)C(C)=C2C1` the IC50 was > 22.2 µg/mL. For `C=C(C(=O)NCc1cn(Cc2ccccc2F)nn1)[C@@H]1CC[C@H](C)[C@@H]2CC(=O)C(C)=C2C1`, the IC50 was > 66.7 µg/mL. `C=C(C(=O)OCc1cn(Cc2ccc(Cl)cc2)nn1)[C@@H]1CC[C@H](C)[C@@H]2CC(=O)C(C)=C2C1` was tested, and the IC50 was > 22.2 µg/mL. With `C=C(C(=O)OCc1cn(Cc2cccc(F)c2)nn1)[C@@H]1CC[C@H](C)[C@@H]2CC(=O)C(C)=C2C1` the IC50 was > 22.2 µg/mL. `C=C(C(=O)OCc1cn(Cc2ccccc2Cl)nn1)[C@@H]1CC[C@H](C)[C@@H]2CC(=O)C(C)=C2C1` was tested, and the IC50 was 59.2 µg/mL (≈ 130 µM). `C=C(C(=O)OCc1cn(C2C=CCCC2)nn1)[C@@H]1CC[C@H](C)[C@@H]2CC(=O)C(C)=C2C1` (some centres not stated) was tested, and the IC50 was > 7.41 µg/mL.

From ChEMBL document CHEMBL3124823, “1,2,3-Triazole-containing derivatives of rupestonic acid: click-chemical synthesis and antiviral activities against influenza viruses” (Eur J Med Chem, 2014)
